≈ marks a conversion by molar mass, not a printed value.
Tests used:
[1] = tested on: UO-31; experiment: Growth inhibition of human UO31 cells; format: functional
Summary of the method: (§1)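 Tested at the NCI in its human disease-oriented in vitro screen of 60 tumour cell lines, following the Monks et al. methods. Activity is expressed as GI50, given as log molar values.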

[2] = tested on: TK-10; experiment: Growth inhibition of human TK10 cells; format: functional; summary of the method: as §1
[3] = tested on: SN12C; experiment: Growth inhibition of human SN12C cells; format: functional; summary of the method: as §1
[4] = tested on: RXF 393; experiment: Growth inhibition of human […] cells; format: functional
[5] = tested on: ACHN; experiment: Growth inhibition of human ACHN cells; format: functional
[6] = tested on: SK-OV-3; experiment: Growth inhibition of human SK-OV-3 cells; format: functional; summary of the method: as §1
[7] = Growth inhibition of human OVACR8 cells; format: functional
[8] = Growth inhibition of human OVACR5 cells; format: functional
[9] = Growth inhibition of human OVACR4 cells; format: functional
[10] = Growth inhibition of human […] cells; format: functional
[11] = tested on: IGROV-1; experiment: Growth inhibition of human IGROV1 cells; format: functional
[12] = tested on: UACC-62; experiment: Growth inhibition of human UACC62 cells; format: functional; summary of the method: as §1
[13] = tested on: SK-MEL-5; experiment: Growth inhibition of human SK-MEL-5 cells; format: functional; summary of the method: as §1
[14] = tested on: SK-MEL-28; experiment: Growth inhibition of human SK-MEL-28 cells; format: functional; summary of the method: as §1
[15] = tested on: SK-MEL-2; experiment: Growth inhibition of human SK-MEL-2 cells; format: functional; summary of the method: as §1
[16] = tested on: M19-MEL; experiment: Growth inhibition of human M19-MEL cells; format: functional
[17] = tested on: M14; experiment: Growth inhibition of human M14 cells; format: functional
[18] = tested on: Malme-3M; experiment: Growth inhibition of human MALME-3M cells; format: functional
[19] = tested on: LOX IMVI; experiment: Growth inhibition of human LOX IMVI cells; format: functional
[20] = tested on: XF498; experiment: Growth inhibition of human XF498 cells; format: functional; summary of the method: as §1
[21] = tested on: U-251; experiment: Growth inhibition of human U251 cells; format: functional; summary of the method: as §1
[22] = tested on: SNB-75; experiment: Growth inhibition of human SNB75 cells; format: functional; summary of the method: as §1
[23] = tested on: SNB-19; experiment: Growth inhibition of human SNB19 cells; format: functional; summary of the method: as §1
[24] = tested on: SF-539; experiment: Growth inhibition of human SF539 cells; format: functional; summary of the method: as §1
[25] = tested on: SF-268; experiment: Growth inhibition of human SF268 cells; format: functional; summary of the method: as §1
[26] = tested on: SW-620; experiment: Growth inhibition of human SW620 cells; format: functional; summary of the method: as §1
[27] = tested on: KM-20L2; experiment: Growth inhibition of human KM20L2 cells; format: functional
[28] = tested on: KM12; experiment: Growth inhibition of human KM12 cells; format: functional
[29] = tested on: HT-29; experiment: Growth inhibition of human HT29 cells; format: functional
[30] = tested on: HCT-15; experiment: Growth inhibition of human HCT15 cells; format: functional
[31] = tested on: HCT-116; experiment: Growth inhibition of human HCT116 cells; format: functional
[32] = tested on: HCC 2998; experiment: Growth inhibition of human HCC2998 cells; format: functional
[33] = tested on: DLD-1; experiment: Growth inhibition of human DLD1 cells; format: functional
[34] = tested on: COLO 205; experiment: Growth inhibition of human COLO205 cells; format: functional
[35] = tested on: DMS-273; experiment: Growth inhibition of human DMS273 cells; format: functional
[36] = Growth inhibition of human DMS144 cells; format: functional
[37] = Growth inhibition of human LXFL529 cells; format: functional; settings: LXFL 529
[38] = tested on: NCI-H522; experiment: Growth inhibition of human NCI-H522 cells; format: functional
[39] = tested on: NCI-H460; experiment: Growth inhibition of human NCI-H460 cells; format: functional
[40] = tested on: NCI-H322M; experiment: Growth inhibition of human NCI-H322M cells; format: functional
[41] = tested on: NCI-H226; experiment: Growth inhibition of human NCI-H226 cells; format: functional
[42] = tested on: HOP-92; experiment: Growth inhibition of human HOP92 cells; format: functional
[43] = tested on: HOP-62; experiment: Growth inhibition of human HOP62 cells; format: functional
[44] = tested on: A549; experiment: Growth inhibition of human A549 cells; format: functional
[45] = tested on: SR; experiment: Growth inhibition of human SR cells; format: functional; summary of the method: as §1
[46] = Growth inhibition of human RPMI8266 cells; format: functional
[47] = tested on: MOLT-4; experiment: Growth inhibition of human MOLT4 cells; format: functional
[48] = tested on: K562; experiment: Growth inhibition of human K562 cells; format: functional
[49] = Growth inhibition of human HL60(TB) cells; format: functional, HL-60(TB); settings: HL-60
[50] = tested on: CCRF-CEM; experiment: Growth inhibition of human CCRF-CEM cells; format: functional
[51] = tested on: CAKI-1; experiment: Growth inhibition of human CAKI1 cells; format: functional
[52] = tested on: 786-0; experiment: Growth inhibition of human 786-0 cells; format: functional
[53] = tested on: UACC-257; experiment: Growth inhibition of human UACC257 cells; format: functional; summary of the method: as §1
[54] = tested on: SF-295; experiment: Growth inhibition of human SF295 cells; format: functional; summary of the method: as §1
[55] = tested on: HOP-18; experiment: Growth inhibition of human HOP18 cells; format: functional
[56] = tested on: EKVX; experiment: Growth inhibition of human EKVX cells; format: functional
[57] = tested on: KB; experiment: Growth inhibition of human KB cells; format: functional; settings: read-out: ED50 (the source's name)
Summary of the method: (§2)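 In-house cytotoxicity assay following an NCI protocol, run on a panel of human tumour lines: KB nasopharyngeal epidermoid carcinoma and HCT-8 ileocecal adenocarcinoma. Potency is reported as ED50 in µg/mL.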

[58] = tested on: HCT-8; experiment: Growth inhibition of human HCT8 cells; format: functional; settings: read-out: ED50 (the source's name); summary of the method: as §2
[59] = read-out: ED50 (the source's name)

## Cc1cc2c(cc1O)[nH]c1cc3c(cc12)C=CC(C)(C)O3
[1]
  GI50: 11.5 µM
[2]
  GI50: 25.1 µM
[3]
  GI50: 6.31 µM
[4]
  GI50: 4.9 µM
[5]
  GI50: 9.33 µM
[6]
  GI50: 25.1 µM
[7]
  GI50: 4.57 µM
[8]
  GI50: 17.8 µM
[9]
  GI50: 10.5 µM
[10]
  GI50: 7.24 µM
[11]
  GI50: 22.9 µM
[12]
  GI50: 6.76 µM
[13]
  GI50: 17.4 µM
[14]
  GI50: 14.5 µM
[15]
  GI50: 25.1 µM
[16]
  GI50: 19.5 µM
[17]
  GI50: 6.03 µM
[18]
  GI50: 10 µM
[19]
  GI50: 3.98 µM
[20]
  GI50: 25.1 µM
[21]
  GI50: 6.03 µM
[22]
  GI50: 11.2 µM
[23]
  GI50: 25.1 µM
[24]
  GI50: 4.07 µM
[25]
  GI50: 6.76 µM
[26]
  GI50: 7.59 µM
[27]
  GI50: 9.33 µM
[28]
  GI50: 5.25 µM
[29]
  GI50: 11.7 µM
[30]
  GI50: 8.71 µM
[31]
  GI50: 12.9 µM
[32]
  GI50: 6.76 µM
[33]
  GI50: 12.9 µM
[34]
  GI50: 25.1 µM
[35]
  GI50: 5.01 µM
[36]
  GI50: 10.7 µM
[37]
  GI50: 9.33 µM
[38]
  GI50: 8.32 µM
[39]
  GI50: 5.37 µM
[40]
  GI50: 13.2 µM
[41]
  GI50: 19.1 µM
[42]
  GI50: 9.77 µM
[43]
  GI50: 7.94 µM
[44]
  GI50: 6.46 µM
[45]
  GI50: 6.46 µM
[46]
  GI50: 9.12 µM
[47]
  GI50: 0.00324 µM
[48]
  GI50: 25.1 µM
[49]
  GI50: 6.92 µM
[50]
  GI50: 20 µM

## CC1=CC(=O)c2[nH]c3ccccc3c2C1=O [MURRAYAQUINONE A]
[1]
  GI50: 3.98 µM
[2]
  GI50: 5.01 µM
[3]
  GI50: 4.57 µM
[4]
  GI50: 3.47 µM
[51]
  GI50: 14.5 µM
[5]
  GI50: 4.17 µM
[52]
  GI50: 4.27 µM
[6]
  GI50: 20.9 µM
[7]
  GI50: 3.98 µM
[8]
  GI50: 5.37 µM
[9]
  GI50: 4.17 µM
[10]
  GI50: 4.57 µM
[11]
  GI50: 6.61 µM
[12]
  GI50: 4.17 µM
[53]
  GI50: 4.57 µM
[13]
  GI50: 4.27 µM
[13]; [59]
  EC50: 2.58 µg/mL (≈ 12.2 µM)
[14]
  GI50: 4.47 µM
[15]
  GI50: 5.37 µM
[17]
  GI50: 4.17 µM
[18]
  GI50: 4.9 µM
[20]
  GI50: 4.37 µM
[21]
  GI50: 15.5 µM
[22]
  GI50: 4.37 µM
[23]
  GI50: 25.1 µM
[24]
  GI50: 4.27 µM
[54]
  GI50: 4.37 µM
[25]
  GI50: 4.37 µM
[26]
  GI50: 3.98 µM
[27]
  GI50: 25.1 µM
[28]
  GI50: 4.37 µM
[29]
  GI50: 17.8 µM
[30]
  GI50: 4.17 µM
[31]
  GI50: 4.47 µM
[32]
  GI50: 7.08 µM
[33]
  GI50: 5.01 µM
[34]
  GI50: 4.07 µM
[34]; [59]
  EC50: 3.85 µg/mL (≈ 18.2 µM)
[35]
  GI50: 4.27 µM
[36]
  GI50: 4.27 µM
[37]
  GI50: 4.27 µM
[38]
  GI50: 3.8 µM
[39]
  GI50: 8.13 µM
[40]
  GI50: 25.1 µM
[41]
  GI50: 6.61 µM
[42]
  GI50: 3.98 µM
[43]
  GI50: 25.1 µM
[55]
  GI50: 3.39 µM
[56]
  GI50: 4.07 µM
[44]
  GI50: 25.1 µM
[45]
  GI50: 5.75 µM
[46]
  GI50: 5.89 µM
[47]
  GI50: 5.37 µM
[48]
  GI50: 5.62 µM
[49]
  GI50: 4.07 µM
[50]
  GI50: 3.31 µM
[57]
  EC50: 5.18 µg/mL (≈ 24.5 µM)
[58]
  EC50: 5.5 µg/mL (≈ 26 µM)

— ChEMBL document CHEMBL1142636 (2000)
